Compound activity deposited in PubChem by several laboratories.
Diaph inh CS = diaphorase inhibitors and chemical oxidizers, primary screen, counter-screen for diaphorase-coupled primary assays, biochemical, uHTS, resorufin fluorescence; diaphorase resazurin-to-resorufin fluorescence, NADH, 16 min; bacterial (C. kluyveri) enzyme, not human; inhibition, % at 20 µM; 190,000 tested, 0.69% active; AID 1217, 2008;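 active = primary screen inhibition at 20 µM above a set limit, cut at about 50% in these data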
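Benchmarks: positive control wells lacking NADH, neutral wells with DMSO only. System: bacterial diaphorase enzyme (C. kluyveri). Input: 0.14 U/mL diaphorase, enzyme working solution. Detection: resorufin fluorescence, excitation 544 nm, emission 590 nm. Times: 16-min room-temperature incubation before reading.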
G6PDH CS = L. mesenteroides G6PDH inhibitors, counter-screen for G6PDH-coupled screening assays, biochemical, Leuconostoc mesenteroides enzyme | inhibition, % at 5 µM | Purified L. mesenteroides G6PDH, diaphorase/resazurin coupled fluorescence, 45 min | 200,000 tested, 0.12% active | glucose-6-phosphate dehydrogenase [Leuconostoc mesenteroides] | AID 1020, 2008; in the data active = inhibition above about 50%
Diaph act CS = compounds boosting diaphorase resazurin reduction – biochemical, uHTS, resorufin fluorescence, counter-screen for diaphorase-coupled primary assays, primary screen; Diaphorase/resazurin coupled assay, 16 min; stronger effect = higher value; 1 = vehicle wells, 0 = NADH-free wells; activation factor at 20 µM; 190,000 tested, 0.005% active; AID 1229, 2008;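 active = diaphorase activity raised at least twofold by the compound at 20 µM; inactive = activation factor below 2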
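Test system: Clostridium kluyveri diaphorase, purified enzyme. Buffer or medium: 50 mM HEPES pH 7.4 buffer plus MgCl2 and Tween 20. Also added: 0.114 mM NADH and 0.1 mM resazurin, final amounts. Dosing: compound 20 µM once, DMSO 1%. Schedule: 16 min enzyme reaction, ambient temperature. Detection: fluorescence of resorufin, 544 nm excitation, 590 nm emission.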
PMI act hi M6P = human PMI activators, high substrate, primary screen, biochemical, fluorescence intensity, near-saturating mannose 6-phosphate; AID 1216, 2008; activation factor at 20 µM; Mannose-6-phosphate isomerase (Homo sapiens), P34949; coupled PMI enzyme assay, resazurin fluorescence, 20 min; stronger effect = higher value; 1 = untreated enzyme, 0 = substrate-free blank; 190,000 tested, 0.34% active;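 active = activation factor of 2 or more at 20 µM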
Target sequence (P34949 whole entry, looked up): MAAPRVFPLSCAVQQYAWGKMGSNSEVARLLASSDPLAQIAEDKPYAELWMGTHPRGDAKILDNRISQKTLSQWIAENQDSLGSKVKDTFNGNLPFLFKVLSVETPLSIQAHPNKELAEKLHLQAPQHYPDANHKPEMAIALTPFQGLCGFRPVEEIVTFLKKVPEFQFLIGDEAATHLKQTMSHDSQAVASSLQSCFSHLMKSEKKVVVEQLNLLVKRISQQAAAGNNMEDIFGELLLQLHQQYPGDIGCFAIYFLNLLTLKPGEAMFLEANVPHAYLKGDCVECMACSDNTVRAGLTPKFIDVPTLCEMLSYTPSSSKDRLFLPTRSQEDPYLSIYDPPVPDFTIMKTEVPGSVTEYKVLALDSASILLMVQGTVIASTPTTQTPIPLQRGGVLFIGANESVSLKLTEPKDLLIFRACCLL
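Test system: human PMI in coupled enzyme assay; Input: PMI at 15 ng/mL final; Medium: HEPES buffer, pH 7.4; Schedule: 20 min incubation at room temperature; Technique: resorufin fluorescence at Ex 544/Em 590 nm; Compound: 20 µM single dose; Probe or stimulus: Near-saturating mannose-6-phosphate, 1.0 mM.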
Redox H2O2 prof = compounds producing H2O2 with reducing agent – biochemical, NIH compound library profiling, artefact control for MLSCN library redox annotation, primary screen; DTT-dependent redox cycling H2O2, phenol red/HRP absorbance; 100% = 100 µM peroxide control, 0% = buffer; activation, % at 10 µM; 200,000 tested, 0.03% active;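 active = activation of at least 50% relative to the plate's high and low controls in the primary single-dose screen; inactive = activation below 50%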;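 note: compound incubated with DTT at 0.8 mM final as the reducing agent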
PMI act = activators of human PMI, primary screen, biochemical, fluorescence intensity, near-Km mannose 6-phosphate; Mannose-6-phosphate isomerase (Homo sapiens), P34949; AID 1214, 2008; 190,000 tested, 0.005% active; purified human PMI, coupled resazurin fluorescence, 20 min; stronger effect = higher value; 1 = vehicle control, 0 substrate-free wells; activation factor at 20 µM;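 active = activation factor of 2 or more at 20 µM, relative to plate controls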
Large screens that a line does not name were inactive. The list is not random: actives were taken first. Their share in the collection is about 1.1%.

COc1cc(/C=C2\SC(=O)N(Cc3ccc(F)cc3)C2=O)cc([N+](=O)[O-])c1O	none
CCOC(=O)c1cc(NC(=O)c2ccc(C)cc2)c(=O)oc1C(F)(F)F	PMI act hi M6P 2.6
COc1ccc(C2=NN(c3ccccc3)C(c3cn(CCC(=O)O)nc3-c3ccccc3)C2)cc1 (configuration not stated)	none
O=C(N/N=C/c1c(O)ccc2ccccc12)c1ccc[n+](CCO)c1	Diaph inh CS 54
CC(C)c1ccc(NC(=O)c2cccc(Br)c2)cc1	none
O=C(OC1CCCCC1)c1ccc2c(c1)C1C=CCC1C(C(=O)O)N2 (configuration not stated)	none
Cc1ccc(Nc2ncc3c(n2)CC(C)(C)CC3=O)cc1	none
Cc1ccc(S(=O)(=O)c2ccc(NN)cc2)cc1	PMI act hi M6P 2.5
Cc1cc(C(C)(C)C)c(O)c(C(C)(C)C)c1	none
CC(=O)OCCCNc1cc(Sc2nc3ccccc3s2)c2nonc2c1[N+](=O)[O-]	Diaph inh CS 62
CCCC1=NN2C(=N)/C(=C\c3cc(C)n(-c4cccc(C)c4)c3C)C(=O)N=C2S1	none
N#Cc1c(NCCCO)nc(NCc2ccccc2)c2c1CCN(Cc1ccccc1)C2	Diaph inh CS 56
O=C(c1ccc(Cl)cc1)c1oc2ccccc2c1CS(=O)c1ccccc1 (configuration not stated)	PMI act hi M6P 2.2
CC(C)N(C(=O)Nc1ccc2nsnc2c1)C(C)C	Diaph inh CS 60, G6PDH CS 52
O=C(NC(=S)NCc1cccnc1)c1cccc2ccccc12	none
COc1cc(C(=O)NNC(=S)NC(=O)c2ccc(Cl)cc2)cc(OC)c1OC	Diaph inh CS 61
COC(=O)c1c(NC(=O)CSc2nnc(-c3ccco3)n2Cc2ccccc2)sc(C)c1C	Diaph inh CS 57.2
CN(C)c1ccc(/C=N/Nc2ccc(-n3ccnc3)nn2)cc1	PMI act hi M6P 2.2
CCN1C(=O)/C(=C/c2ccc(N3CCCC3)cc2)NC1=S	none
COc1ccccc1Nc1nnc(SCc2nnc(-c3cc(OC)c(OC)c(OC)c3)o2)s1	Diaph inh CS 50.2
Cc1cc2cc(CCNC(=O)c3ccc(C)c([N+](=O)[O-])c3)c(=O)[nH]c2cc1C	Diaph inh CS 72
COCc1cc(C)nc(N/N=C/c2ccc(-c3ccc(Cl)cc3[N+](=O)[O-])o2)c1C#N	none
CCOC(=O)C1(C)/C(=N/Nc2ccc(S(N)(=O)=O)cc2)C(=O)C(=O)N1c1ccccc1 (configuration not stated)	none
CC1CCN(C(=O)Nc2ccc3nsnc3c2)CC1	none
Cc1ccc(/C=N/NC(=O)CNC(=O)COc2ccccc2)cc1	none
CC1(C)Cc2nc3sc(C(=O)O)c(N)c3cc2CS1	PMI act hi M6P 2.4
COc1cc(/C=N/Nc2ccc(Cl)cc2)ccc1OC(=O)c1cccs1	PMI act hi M6P 2.3
O=C1C=C(c2ccccc2)OC(=O)C1C(=O)c1ccccc1 (configuration not stated)	none
O=[N+]([O-])c1c(NCCCO)cc(Sc2ccc(Cl)cc2)c2nonc12	Diaph inh CS 54
CCCCN(Cc1ccco1)C(=O)c1cc2c(=O)[nH]c3ccc(C)cc3c2s1	Diaph inh CS 57
CCN(CC)C(=O)c1ccccc1NS(C)(=O)=O	Diaph inh CS 74
O=C(C1=C[C@@H]2[C@H]3C(=O)N(c4cccc(Cl)c4)C(=O)[C@H]3[C@@H](C(=O)c3ccc(Cl)cc3)N2C=C1)c1ccccc1	PMI act hi M6P 2.2
CN1CCc2c(C#N)c(N3CCCCC3)nc(NCc3ccccc3)c2C1	none
CC(On1c(-c2ccccc2)nc2ccc(Cl)cc21)C(=O)O (configuration not stated)	none
CCN(CC)C(=O)CSc1nc2c(sc(=S)n2-c2ccccc2)c(=O)n1Cc1ccco1	Diaph inh CS 50.8
CC(C)(C)CC(C)(C)NCC(=O)Nc1c2c(nc3ccccc13)CCC2	none
Oc1c(CN2CCCCC2)cc(Br)c2cccnc12	Diaph inh CS 57
CN(CCO)c1cc(N2CCC3(CC2)OCCO3)c2nonc2c1[N+](=O)[O-]	none
CCOC(=O)c1cc(NC(=O)c2ccccc2)c(=O)oc1C(F)(F)F	PMI act hi M6P 2.2
CCn1c(C)c(C(C)=O)c(N2CCN(c3ccc(F)cc3)CC2)nc1=S	none
S=c1nc2ccccc2c2nc(-c3ccccc3)[nH]n12	Diaph inh CS 77
Oc1ccc(N=Cc2ccc(O)c(O)c2)cc1	Diaph inh CS 61.4, G6PDH CS 57.5
CCOc1ccccc1Nc1nnc(SCc2nnc(-c3cc(OC)c(OC)c(OC)c3)o2)s1	none
c1ccc(N/N=C(\Cc2ncc[nH]2)c2ccccc2)cc1	PMI act hi M6P 2.3
CC(C)CN1CCNC(=O)C1CC(=O)NCc1cnn(-c2cccc(F)c2)c1 (configuration not stated)	none
C=C1c2cc(OC)ccc2NC(=O)N1CC	PMI act hi M6P 2
CCOC(=O)N1CCC(=NNc2ccnc3cc(Cl)ccc23)CC1	none
Nn1cc(-c2ccccc2)nc1SCC(=O)N1CCN(S(=O)(=O)c2ccc(Cl)cc2)CC1	Diaph inh CS 54.4
CN(CCO)c1nc(N)c2c(N)nc3c(c2c1C#N)CC(=O)N3C1CCCC1	none
O=[N+]([O-])c1c(NCCO)cc(N2CCC3(CC2)OCCO3)c2nonc12	Diaph inh CS 55
Nc1cc2nn(-c3ccccc3)nc2cc1Cl	Diaph inh CS 81.2, G6PDH CS 54.9
COc1ccc(/C=C/C(=O)NC(=S)NNC(=O)Cc2cccs2)cc1OC	none
Nc1ccc2c(c1)C(=O)C(=O)c1ccccc1-2	G6PDH CS 58
O=C(O)C1Nc2c(O)cccc2C2C=CCC12 (configuration not stated)	Diaph inh CS 78
CC(=O)C1=C(c2ccccc2)NC(=O)NC1c1ccc(O)c(O)c1 (configuration not stated)	Diaph inh CS 53.9
O=C(C1CCN(S(=O)(=O)c2ccccc2[N+](=O)[O-])CC1)N1CCOCC1	none
